Type in all cases: functional, organism-based
In assay [1] the test system is Plasmodium falciparum. The assay is described as follows: Antiplasmodial activity against multidrug-resistant Plasmodium falciparum […] after 18 hrs by [3H]hypoxanthine incorporation assay. The essentials:
(§1)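 Reference strains (multidrug-resistant V1S, drug-sensitive 3D7) in RPMI 1640 with 15% human serum. Threefold drug dilutions; 0.5% parasitemia, 1.5% hematocrit; 66 h at 37°C under 5% O2/5% CO2/90% N2, then [3H]hypoxanthine added for 18 h, freeze-thaw lysis, counting. IC50 by nonlinear regression of dose-response; four determinations per strain.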

Assay [2] relates to Plasmodium falciparum. Kind of assay: Antiplasmodial activity against multidrug-sensitive Plasmodium falciparum 3D7 after 18 hrs by [3H]hypoxanthine incorporation assay. In outline: as §1
For assay [3], the system named is Plasmodium falciparum. The assay is described as follows: Antiplasmodial activity against Plasmodium falciparum clinical isolate after 18 hrs by [3H]hypoxanthine incorporation assay. In outline:
(§2)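 Kenyan field isolates, culture-adapted in long term (some cryopreserved first), grown in RPMI 1640 with 15% human serum, HEPES, bicarbonate, glutamine and pABA. Genotyped at pfcrt 76 and pfmdr1 86 from dried blood spots. Threefold dilutions; 0.5% parasitemia, 1.5% hematocrit; 66 h at 37°C in 5% O2/5% CO2/90% N2, then [3H]hypoxanthine for 18 h. IC50 by nonlinear regression; each isolate measured twice.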

For assay [4], the system named is Plasmodium falciparum. The assay is described as follows: Antiplasmodial activity against Plasmodium falciparum harboring wild type pfcrt-76 gene after 18 hrs by [3H]hypoxanthine incorporation assay. The essentials:
as §2

Assay [5] deals with Plasmodium falciparum. The assay is described as follows: Antiplasmodial activity against Plasmodium falciparum harboring mutant pfcrt-76 gene after 18 hrs by [3H]hypoxanthine incorporation assay. In outline: as §2
The subject of assay [6] is Plasmodium falciparum. The assay is described as follows: Antiplasmodial activity against Plasmodium falciparum harboring wild type and mutant pfcrt-76 gene after 18 hrs by [3H]hypoxanthine incorporation assay. In outline: as §2
For assay [7], the system named is Plasmodium falciparum. Kind of assay: Antiplasmodial activity against Plasmodium falciparum harboring mutant pfcrt-76 and mutant pfmdr-1-86 gene after 18 hrs by [3H]hypoxanthine incorporation assay. The essentials:
as §2

The subject of assay [8] is Plasmodium falciparum. The assay is described as follows: Antiplasmodial activity against Plasmodium falciparum harboring mutant pfcrt-76 and wild type pfmdr-1-86 gene after 18 hrs by [3H]hypoxanthine incorporation assay. In outline: as §2
Assay [9] has as its system Plasmodium falciparum. The assay is described as follows: Antiplasmodial activity against Plasmodium falciparum harboring wild type pfmdr-1-86 gene after 18 hrs by [3H]hypoxanthine incorporation assay. In outline: as §2
Assay [10] has as its system Plasmodium falciparum. Kind of assay: Antiplasmodial activity against Plasmodium falciparum harboring mutant pfmdr-1-86 gene after 18 hrs by [3H]hypoxanthine incorporation assay. The essentials: as §2
Assay [11] concerns Plasmodium falciparum. The assay is described as follows: Antiplasmodial activity against Plasmodium falciparum harboring wild type and mutant pfmdr-1-86 gene after 18 hrs by [3H]hypoxanthine incorporation assay. The essentials:
as §2

In assay [12] the test system is Plasmodium falciparum. Kind of assay: Antiplasmodial activity against Plasmodium falciparum harboring wild type pfcrt-76 and mutant pfmdr-1-86 gene after 18 hrs by [3H]hypoxanthine incorporation assay. In outline:
as §2

Assay [13] deals with Plasmodium falciparum. Kind of assay: Antiplasmodial activity against Plasmodium falciparum harboring wild type pfcrt-76 and wild type pfmdr-1-86 gene after 18 hrs by [3H]hypoxanthine incorporation assay. The essentials: as §2

The values below come from ChEMBL document CHEMBL1649283, “In vitro activities of piperaquine, lumefantrine, and dihydroartemisinin in Kenyan Plasmodium falciparum isolates and polymorphisms in pfcrt and pfmdr1” (Antimicrob Agents Chemother, 2009).

Each structure is given as a SMILES string.

As to `Clc1ccc2c(N3CCN(CCCN4CCN(c5ccnc6cc(Cl)ccc56)CC4)CC3)ccnc2c1` [PIPERAQUINE], the IC50 in the assay on Plasmodium falciparum [1] came to 42 nM; in the assay with Plasmodium falciparum [2], 27 nM; with Plasmodium falciparum [3], 32 nM; in the assay on Plasmodium falciparum [4], 35 nM; with Plasmodium falciparum [5], 38 nM.
As to `CCN(CC)CCCC(C)Nc1ccnc2cc(Cl)ccc12` (configuration not stated) [CHLOROQUINE], the IC50 came out at 21 nM in the assay on Plasmodium falciparum [6], 57 nM with Plasmodium falciparum [5], 72 nM with Plasmodium falciparum [7] and 54 nM with Plasmodium falciparum [8].
For `C[C@H]1[C@@H](O)O[C@@H]2O[C@@]3(C)CC[C@H]4[C@H](C)CC[C@@H]1[C@@]24OO3` [ARTENIMOL], the IC50 was 2 nM in the assay on Plasmodium falciparum [1]; 2 nM in the assay with Plasmodium falciparum [2]; 2 nM with Plasmodium falciparum [3]; less than 25 nM with Plasmodium falciparum [5]; 3 nM in the assay with Plasmodium falciparum [9]; 2 nM in the assay with Plasmodium falciparum [10].
For the compound `CCCCN(CCCC)CC(O)c1cc(Cl)cc2c1-c1ccc(Cl)cc1/C2=C/c1ccc(Cl)cc1` (configuration not stated) [LUMEFANTRINE], the IC50 is 24 nM in the assay on Plasmodium falciparum [1]; 96 nM in the assay with Plasmodium falciparum [2]; 50 nM with Plasmodium falciparum [3]; 67 nM in the assay with Plasmodium falciparum [6]; 43 nM with Plasmodium falciparum [5]; 124 nM in the assay on Plasmodium falciparum [9]. Also, the IC50 in the assay on Plasmodium falciparum [10] was determined as 43 nM; with Plasmodium falciparum [11] it was 57 nM; in the assay on Plasmodium falciparum [7] it was 31 nM; in the assay on Plasmodium falciparum [8], 99 nM; in the assay on Plasmodium falciparum [12], 63 nM; in the assay with Plasmodium falciparum [13] it was 173 nM.
